High-throughput results deposited in PubChem by several laboratories.
Only some compounds are listed: those with a hit (about 4% of all), similar ones and a draw of the others.
H9c2 protect: protects H9c2 cardiomyocytes from peroxide injury; AID 588492; 0.63% of 360,000 active; H2O2 injury protection, ATPLite, 2 h; protection from H2O2 cell death, % at 20 µM;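 active = compounds giving at least 50% protection of heart cells from peroxide-induced death in the single-dose screen, raw or plate-pattern-corrected value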;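 also: 0% = DMSO wells with peroxide and 100% = DMSO wells without peroxide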
iPSC survival up: increases survival of single human iPS cells. hiPSC single-cell survival, ATPlite luminescence; 100% = ROCK inhibitor wells, 0% = DMSO. survival enhancement, % at 20 µM. 0.044% of 360,000 active. AID 602274; in the data active = survival enhancement above about 18%;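 also: cells exposed to compounds for 16 hours before the ATP read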
SENP1 inh: blocks the human SENP1 SUMO protease catalytic domain. Q9P0U3. recombinant SENP1 catalytic domain, CyPet-SUMO1-YPet FRET cleavage. inhibition, % at 10 µM. 0.21% of 360,000 active. AID 624204;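 active = inhibition at least 30% at 10 µM, raw YFP signal under a set limit, fluorescence ratio 0.5 to 1.5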;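 also: 0% = enzyme with DMSO and 100% = no enzyme wells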
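Material: hSENP1 catalytic domain, recombinant; medium: Tris pH 8 with BME, BSA, NP40 and catalase; compound: single concentration of 10 µM compound, 0.5% DMSO final; technique: FRET read of cyan and yellow fluorescence; timing: 50 min enzyme reaction, room temperature, light-protected; reagent: SFCypet-SUMO1-SFYpet substrate at 25 nM; control set: no-enzyme low, enzyme-DMSO high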
GRIN3A LBD mod: modulates the human NR3A ligand-binding domain; NR3A LBD differential scanning fluorimetry, Tm shift; 0% = protein alone, 100% = glycine-bound protein; Tm shift relative to glycine control, % at 25 µM; 2.5% of 340,000 active;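 active = melting temperature shift of at least 10% of the positive control shift, at one fixed dose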
Arr AP2 block: human beta-arrestin and AP2 interaction inhibition | 0.31% of 340,000 active | FITC-arrestin peptide / GST-AP2 beads, flow cytometry; AP2 beta2 appendage carries R879A mutation | AID 504490 | inhibition, % at 10 µM;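 active = inhibition above a set limit, near 3 SD of compounds lacking own fluorescence, cut at about 54% in these data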;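 also: plate controls were DMSO wells for no effect and 5 µM unlabelled arrestin peptide for full effect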
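Material – AP2 appendage R879A on GSH beads · Buffer or medium – PBS with 0.05% Tween 20 and 0.1% BSA · Probe or stimulus – fluorescein-tagged arrestin peptide at 50 nM final · Incubation – compound with beads 12 min RT, then probe 1 h RT · Detection – high-throughput flow cytometry of beads, ex 488, em 535 nm · Evaluation – percent response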
FAS-TE inh: FAS thioesterase (human) inhibition. P49327. recombinant FAS-TE, OMFH fluorogenic substrate, fluorescence endpoint. inhibition, % at 15 µM. 0.67% of 360,000 active;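 active = compounds whose normalised, plate-corrected inhibition of enzyme fluorescence in the single-dose primary screen is 50% or more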;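 also: 0% = DMSO with enzyme and 100% = substrate without enzyme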
FAS-TE inh conf: confirmation of human fatty acid synthase thioesterase inhibitors. shares compounds with FAS-TE inh. recombinant FAS-TE, OMFH fluorogenic substrate, fluorescence. inhibition, % at 15 µM. 45% of 2,300 active;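 active = compounds inhibiting the enzyme by at least 50% at 15 µM in any one of the replicates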;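 also: 0% = enzyme with DMSO only and 100% = wells lacking enzyme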
* = called active by the depositor; · = no result given.

SMILES	H9c2 protect	iPSC survival up	SENP1 inh	GRIN3A LBD mod	Arr AP2 block	FAS-TE inh	FAS-TE inh conf
COC(=O)[C@@]12C[C@@H](CC(=O)N3CCCCC3)C(=O)N(Cc3ccco3)C1=CCC(C)(C)C2	·	·	0.2	·	·	·	·
CC(C)c1c(C(=O)Nc2ccccc2)c(-c2ccccc2)c(-c2ccc(F)cc2)n1CC[C@@H](O)C[C@@H](O)CC(=O)O	5.9	0.0	-2.3	·	·	0.5	·
CC(C)N1CCC(C)(C(=O)Nc2cccc3c2CCCC3)C1 (centres undefined)	0.7	-2.5	-19.6	·	·	-12.0	·
CCOc1ccc(C=NNc2ccc(S(=O)(=O)Nc3ccccc3C(=O)O)cc2[N+](=O)[O-])cc1	0.1	0.5	5.8	4.8	35.9	39.9	·
C[C@]12C(=O)N(c3ccc(C(F)(F)F)cc3)C(=O)N1[C@H]1c3ccccc3OC[C@@H]1[C@H]2c1ccccc1	-1.1	-0.8	1.1	0.2	-10.9	81.8*	21.2
CCCn1c(=S)[nH]c2cc(C(=O)N3CCN(c4ccc(F)cc4)CC3)ccc2c1=O	4.0	2.5	3.5	·	·	54.8*	25.7
CN(C)S(=O)(=O)c1ccc2c(c1)C(=O)c1cc(S(=O)(=O)N(C)C)ccc1CC2	-7.8	1.1	2.8	0.7	4.2	78.9*	93.6*
CCC(=O)N1CCC1(C)C(=O)Nc1cc(-c2ccccc2)nn1C (centres undefined)	-7.4	-2.1	1.5	·	·	-4.4	·
CCn1cc(C(=O)NCc2ccco2)c(=O)c2cc(S(=O)(=O)N3CC(C)CC(C)C3)ccc21 (centres undefined)	-2.5	-1.7	2.3	-3.6	-3.4	78.1*	87.3*
Cc1ccc(CN2CC(N3CCN(CC4CC4)CC3)CS2(=O)=O)cc1 (centres undefined)	-3.0	4.8	-2.5	·	·	-8.9	·
COCCCn1cc(CN2CC(N3CCN(C4CCN(C)CC4)CC3)CS2(=O)=O)nn1 (centres undefined)	·	3.4	1.3	·	·	-12.7	·
COc1ccc(NC(=O)c2nc[nH]c2C(=O)N(C)CCO)cc1	-5.1	0.8	0.1	·	·	-6.2	·
Cc1c(Cl)ccc2c1NC(=O)[C@]21N[C@@H](Cc2ccccc2)[C@H]2C(=O)N(c3ccc(F)cc3)C(=O)[C@H]21	11.9	-1.8	2.9	13.1*	9.0	76.3*	19.8
C=CCOc1c(OC)cc(/C=N/Nc2cccc(C(=O)O)c2)c(Br)c1Br	-2.1	-1.0	-11.0	-3.0	34.4	70.0*	83.8*
CC(C)CCNC(=O)C1CC(c2cccc([N+](=O)[O-])c2)=NO1 (centres undefined)	-0.4	-0.3	-0.5	-3.3	1.5	52.7*	58.5*
COc1cccc(NC(=O)COc2c(F)c(F)c(C(F)(F)F)c(F)c2F)c1	-9.1	-0.1	1.9	-9.6	-1.2	58.2*	36.7*
O=c1[nH]c(CN2CCN(S(=O)(=O)c3cccs3)CC2)nc2c(Br)cc(Br)cc12	7.0	-0.5	-4.6	5.3	-5.3	55.1*	38.2*
CNS(=O)(=O)c1ccc2c(c1)C(=O)c1cc(S(=O)(=O)NC)ccc1CC2	3.9	-1.7	1.0	2.0	14.7	82.4*	91.4*
O=C(c1ccccc1)c1nc2ccccc2n(CCCn2c(=O)c(C(=O)c3ccccc3)nc3ccccc32)c1=O	11.6	-1.5	1.7	-4.1	0.5	59.9*	16.7
CC(C)C[C@H]1CN(CCCC[C@H]2CNC(=O)C(=O)N2CCc2ccc(O)cc2)C(=O)C(=O)N1CCc1ccc(O)cc1	·	0.4	1.4	·	·	-12.6	·
Cc1cccc(C2=NN(c3ccc(Br)cc3)[C@@H](C(=O)N3CCOC3=O)[C@@H]2c2ccc([N+](=O)[O-])cc2)c1	29.9	0.4	3.1	-14.1	7.2	85.1*	13.0
COCCNC(=O)C1(C)CCN(C(=O)c2cc(-c3ccccc3)cs2)C1 (centres undefined)	-7.5	2.9	-2.6	·	·	-8.9	·
Cc1ccc(F)c(S(=O)(=O)NC(=O)C2(C)CCN2C(=O)c2ccc(C(F)(F)F)nc2C)c1 (centres undefined)	-0.7	0.9	3.2	·	·	-4.2	·
Cc1ccc(-c2csc3nc(C(C)C)oc(=O)c23)c(C)c1	-0.7	0.0	2.3	0.2	14.4	86.1*	69.1*
CCOC(=O)C1(C)CCCN(C(=O)c2ccc3c(c2)CCO3)C1 (centres undefined)	-1.3	0.7	1.0	·	·	-6.1	·
SMILES	H9c2 protect	iPSC survival up	SENP1 inh	GRIN3A LBD mod	Arr AP2 block	FAS-TE inh	FAS-TE inh conf
CC(C)(C)c1ccc(OCCC(=O)OCC(=O)N2c3ccccc3NC(=O)C2(C)C)cc1	-13.5	-0.3	-1.0	-6.4	45.9	56.4*	65.6*
O=C(COc1ncnc2ccccc12)Nc1cc([N+](=O)[O-])ccc1Cl	-1.8	0.9	0.5	2.1	10.2	51.2*	3.4
CCCCNC(=O)C[C@@H]1C[C@@]2(C(=O)OCC)CCCC=C2N(CCC2=CCCCC2)C1=O	·	·	1.7	·	·	·	·
CCN(CC)S(=O)(=O)c1ccc(N2CCOCC2)c(NC(=O)c2ccc3ccccc3c2)c1	-3.1	-0.2	1.2	0.3	2.5	51.8*	21.8
Cc1ccc(S(=O)(=O)Nc2cccc(-c3ccc4nncn4n3)c2)cc1	13.6	-0.4	0.8	-3.6	-3.1	54.2*	51.1*
Cc1ccc(-c2cc(C(=O)N/N=C/c3cccnc3)n[nH]2)o1	4.3	-2.6	1.8	-0.2	7.2	-7.9	·
Cc1cc(-c2nnc(CSc3nnc(NC(=O)c4ccc(C(C)(C)C)cc4)s3)o2)ccc1[N+](=O)[O-]	-5.3	-0.4	2.6	1.9	-1.3	75.1*	9.7
O=C(NNc1nc(-c2ccccc2)cs1)c1ccccc1	27.1	0.0	3.3	-1.3	-0.8	-1.9	·
O=C(Nc1nc(-c2ccc(S(=O)(=O)N3CCCC3)cc2)cs1)C1COc2ccccc2O1 (centres undefined)	66.0*	1.7	1.2	-2.9	-12.2	89.6*	43.1*
COc1cc(/C=N/N(C)c2ccccc2)cc(Cl)c1O	-11.4	-0.3	-0.5	0.1	12.4	73.3*	57.1*
Cc1cccc(NC(=S)/N=C(\N)Nc2nc(C)c3ccccc3n2)c1	-5.0	-1.5	-2.2	0.9	-6.5	59.1*	20.3
